The values that follow come from PMC5189635 (ChemMedChem, 2016).

A word on the IC50: it is the concentration that inhibits the measured activity by half.

In brackets after ≈: the same amount, converted by molar mass. Read-outs that look alike come from different tables or passages of the source. Marks after values point to notes of the source that are not given here.

Test [1] has as its system P. aeruginosa T15464 (MDR). The test is described as follows: MIC, P. aeruginosa T15464. Type of test: cell-based.
The next test relates to S. typhimurium SL1344. The test is described as follows: MIC, S. typhimurium SL1344. Type of test: cell-based.
The next test deals with K. pneumoniae BARB 105. As to the kind of experiment: MIC, K. pneumoniae BARB 105. Type of test: cell-based.
The test system of another test is A. baumanii ATCC9955. As to the kind of experiment: MIC, A. baumanii ATCC9955. Type of test: cell-based.
The next test has as its system E. coli C291-b1. As to the kind of experiment: MIC, E. coli C291-b1. Type of test: cell-based.
The test system of the next test is Klebisiella spp. The test is described as follows: MIC, Klebisiella spp. Type of test: cell-based.
The next test concerns E. coli NR698. As to the kind of experiment: Bacteriostatic effect. Type of test: cell-based. The settings on record: Addition None.
Test [2] concerns Shigella flexneri ATCC12022. As to the kind of experiment: Bacteriostatic effect. Type of test: cell-based. A digest of the protocol:
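Broth microdilution per CLSI guidelines: LB with 0.2% glucose, exponential-phase cells (OD600 ≈ 0.5), 2% DMSO final. Permeabilizer, where added, was PMBN 25 μg/mL or NAB7061 4 μg/mL. Incubated 24 h at 37 °C with shaking at 250 rpm. Run in triplicate in three separate experiments. MIC is the lowest concentration with no growth.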

In the next test the target is PaSecA (Pseudomonas aeruginosa, UniProt Q9LCT3). The settings on record: read-out: Protein translocation IC50; PaSecA-liposomes; published RB; cited from earlier work.
Chain of PaSecA (Q9LCT3 whole entry): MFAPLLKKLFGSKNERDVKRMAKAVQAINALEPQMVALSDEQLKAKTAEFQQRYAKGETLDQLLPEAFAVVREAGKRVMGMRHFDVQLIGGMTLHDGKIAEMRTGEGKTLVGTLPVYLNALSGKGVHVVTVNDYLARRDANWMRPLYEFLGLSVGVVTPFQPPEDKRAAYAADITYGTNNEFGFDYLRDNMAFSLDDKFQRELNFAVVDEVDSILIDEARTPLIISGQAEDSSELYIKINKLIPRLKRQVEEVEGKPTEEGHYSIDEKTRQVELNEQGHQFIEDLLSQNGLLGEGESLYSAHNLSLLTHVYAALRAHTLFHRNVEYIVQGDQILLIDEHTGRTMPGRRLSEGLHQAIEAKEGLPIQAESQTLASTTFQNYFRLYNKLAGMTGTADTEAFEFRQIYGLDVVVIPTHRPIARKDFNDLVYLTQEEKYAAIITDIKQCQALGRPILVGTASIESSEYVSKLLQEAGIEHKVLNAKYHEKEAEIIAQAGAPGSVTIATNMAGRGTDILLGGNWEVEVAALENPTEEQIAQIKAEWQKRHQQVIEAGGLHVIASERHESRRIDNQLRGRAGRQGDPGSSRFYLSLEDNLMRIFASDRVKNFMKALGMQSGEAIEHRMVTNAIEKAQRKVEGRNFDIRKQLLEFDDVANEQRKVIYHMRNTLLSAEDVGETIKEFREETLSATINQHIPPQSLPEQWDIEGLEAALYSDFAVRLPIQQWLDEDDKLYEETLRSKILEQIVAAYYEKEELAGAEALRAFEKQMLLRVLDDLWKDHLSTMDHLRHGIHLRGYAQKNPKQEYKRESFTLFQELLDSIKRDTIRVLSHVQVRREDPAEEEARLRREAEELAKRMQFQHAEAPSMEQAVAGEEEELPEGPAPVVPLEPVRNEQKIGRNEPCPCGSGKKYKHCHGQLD
The target in the next test is SpuB ATPase (Pseudomonas aeruginosa, UniProt Q9I6J3). As to the kind of experiment: In vitro ATPase activity, SpuB. The format is biochemical. The settings on record: read-out: ATPase activity IC50.
A further test deals with H+-ATPase (Escherichia coli, UniProt P0ABB0+P0ABB4). The test is described as follows: In vitro ATPase activity, H+-ATPase. The settings on record: read-out: ATPase activity IC50. Type of test: biochemical.
Chain of H+-ATPase (P0ABB0 whole entry): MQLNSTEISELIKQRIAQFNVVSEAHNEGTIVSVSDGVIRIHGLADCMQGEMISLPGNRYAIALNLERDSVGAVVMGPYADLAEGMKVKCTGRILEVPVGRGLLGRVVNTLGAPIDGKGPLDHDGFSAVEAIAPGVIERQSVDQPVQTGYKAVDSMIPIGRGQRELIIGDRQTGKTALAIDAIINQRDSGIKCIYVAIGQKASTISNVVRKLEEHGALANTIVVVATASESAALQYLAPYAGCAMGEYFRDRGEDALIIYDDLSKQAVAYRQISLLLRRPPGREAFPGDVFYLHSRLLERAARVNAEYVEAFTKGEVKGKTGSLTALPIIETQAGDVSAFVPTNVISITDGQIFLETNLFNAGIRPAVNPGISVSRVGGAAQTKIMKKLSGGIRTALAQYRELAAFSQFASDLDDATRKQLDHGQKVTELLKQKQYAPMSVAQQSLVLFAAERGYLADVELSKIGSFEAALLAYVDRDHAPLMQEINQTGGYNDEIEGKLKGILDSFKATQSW
Chain of H+-ATPase (P0ABB4 2-460): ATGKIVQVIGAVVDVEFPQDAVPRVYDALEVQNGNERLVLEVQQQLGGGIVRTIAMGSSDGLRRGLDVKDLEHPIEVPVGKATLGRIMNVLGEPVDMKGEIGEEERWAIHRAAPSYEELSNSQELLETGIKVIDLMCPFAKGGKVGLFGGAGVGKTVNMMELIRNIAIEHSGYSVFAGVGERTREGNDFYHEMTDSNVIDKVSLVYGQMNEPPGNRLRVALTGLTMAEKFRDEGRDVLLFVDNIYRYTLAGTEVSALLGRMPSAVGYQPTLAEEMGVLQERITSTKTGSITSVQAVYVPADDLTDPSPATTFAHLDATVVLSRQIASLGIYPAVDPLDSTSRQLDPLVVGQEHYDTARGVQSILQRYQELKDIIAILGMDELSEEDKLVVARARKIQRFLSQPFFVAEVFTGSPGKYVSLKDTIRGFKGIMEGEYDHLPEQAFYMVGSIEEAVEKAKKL
Chain of H+-ATPase (P0ABA6 whole entry, further chain): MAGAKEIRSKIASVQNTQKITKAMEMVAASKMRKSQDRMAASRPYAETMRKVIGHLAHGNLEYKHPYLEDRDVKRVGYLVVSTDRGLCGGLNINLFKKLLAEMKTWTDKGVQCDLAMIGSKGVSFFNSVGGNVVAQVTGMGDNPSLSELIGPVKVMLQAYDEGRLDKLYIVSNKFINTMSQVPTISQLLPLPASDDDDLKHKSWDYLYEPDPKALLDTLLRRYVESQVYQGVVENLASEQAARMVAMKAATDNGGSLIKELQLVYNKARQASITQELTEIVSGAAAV
A further test has as its system E. coli MC4100. The test is described as follows: Bacteriostatic effect. Type of test: cell-based.
The mark [3] stands for this setting: Pseudomonas aeruginosa, read-out: MIC100.
Setting [4] is: S. typhimurium SL1344, NAB7061 4 μg/mL.
[5] abbreviates: S. typhimurium SL1344, PMBN 25 μg/mL.
The mark [6] stands for this setting: Salmonella enterica, TYPHIMURIUM
The mark [7] stands for this setting: K. pneumoniae BARB 105, NAB7061 4 μg/mL.
[8] abbreviates: K. pneumoniae BARB 105, PMBN 25 μg/mL.
[9] abbreviates: A. baumanii ATCC9955, NAB7061 4 μg/mL.
The mark [10] stands for this setting: A. baumanii ATCC9955, PMBN 25 μg/mL.
[11] abbreviates: Acinetobacter baumannii, ATCC9955.
Where [12] appears, read: E. coli C291-b1, NAB7061 4 μg/mL.
Where [13] appears, read: P. aeruginosa T15464 (MDR), NAB7061 4 μg/mL.
[14] abbreviates: P. aeruginosa T15464 (MDR), PMBN 3 μg/mL.
The mark [15] stands for this setting: Klebisiella spp., Addition None.
The mark [16] stands for this setting: Klebisiella spp., NAB7061 4 μg/mL.
[17] abbreviates: Klebisiella spp., PMBN 25 μg/mL.

As for `CC[C@H]1OC(=O)[C@H](C)[C@@H](O[C@H]2C[C@@](C)(OC)[C@@H](O)[C@H](C)O2)[C@H](C)[C@@H](O[C@@H]2O[C@H](C)C[C@H](N(C)C)[C@H]2O)[C@](C)(O)C[C@@H](C)C(=O)[C@H](C)[C@@H](O)[C@]1(C)O` [erythromycin], the MIC in test [1] (setting [3]) was more than 1000 µg/mL.

As to `CC1(C)S[C@@H]2[C@H](NC(=O)C(C(=O)O)c3ccccc3)C(=O)N2[C@H]1C(=O)O` (stereo partly shown) [Carbenicillin], the MIC is more than 500 µg/mL in the test with S. typhimurium SL1344 (setting [4]); more than 500 µg/mL against S. typhimurium SL1344 (setting [5]); more than 500 µg/mL against S. typhimurium SL1344 (setting [6]); >1,000 μg/mL against K. pneumoniae BARB 105 (setting [7]); >1,000 μg/mL with K. pneumoniae BARB 105 (setting [8]); more than 1000 µg/mL against K. pneumoniae BARB 105 (Klebsiella pneumoniae, BARB105). The MIC is >1,000 μg/mL against A. baumanii ATCC9955 (setting [9]); >1,000 μg/mL against A. baumanii ATCC9955 (setting [10]); more than 1000 µg/mL with A. baumanii ATCC9955 (setting [11]); >1,000 μg/mL against E. coli C291-b1 (setting [12]); >1,000 μg/mL against E. coli C291-b1 (E. coli C291-b1, PMBN 25 μg/mL); more than 1000 µg/mL with E. coli C291-b1 (Escherichia coli, C291B1). Moreover, the MIC was >1,000 μg/mL in test [1] (setting [13]); >1,000 μg/mL in [1] (setting [14]); more than 1000 µg/mL in test [1] (Pseudomonas aeruginosa); more than 1000 µg/mL in test [1] (setting [3]); more than 1250 µg/mL with Klebisiella spp.; >1,250 μg/mL with Klebisiella spp. (setting [15]). The MIC with Klebisiella spp. (setting [16]) is recorded as >1,250 μg/mL.

With `O=C1OC2(c3cc(I)c(O)c(I)c3Oc3c2cc(I)c(O)c3I)c2c(Cl)c(Cl)c(Cl)c(Cl)c21` [RB, Rose Bengal], the MIC was 4.5 µg/mL (≈ 4.62 µM) against E. coli NR698; 1.6 µg/mL (≈ 1.64 µM) in test [2] (Shigella flexneri ATCC12022, NAB7061 4 μg/mL); 7.5 µg/mL (≈ 7.7 µM) in test [2] (Shigella flexneri ATCC12022, PMBN 25 μg/mL); >1,272 ^* μg/mL in the test on S. typhimurium SL1344 (S. typhimurium SL1344, Addition None); 254 µg/mL (≈ 261 µM) in the test with S. typhimurium SL1344 (setting [4]); 17 µg/mL (≈ 17.5 µM) against S. typhimurium SL1344 (setting [5]). The MIC in the test on K. pneumoniae BARB 105 (K. pneumoniae BARB 105, Addition None) is >1,272 ^* μg/mL; against K. pneumoniae BARB 105 (setting [7]), >254 ^* μg/mL; against K. pneumoniae BARB 105 (setting [8]) it was 25.4 µg/mL (≈ 26.1 µM); in the test on E. coli MC4100 (E. coli MC4100, Addition None) it was >1,272 ^* μg/mL; against E. coli MC4100 (E. coli MC4100, NAB7061 4 μg/mL), 2.0 µg/mL (≈ 2.05 µM); in the test on E. coli MC4100 (E. coli MC4100, PMBN 25 μg/mL), 15.9 µg/mL (≈ 16.3 µM). The MIC with A. baumanii ATCC9955 (A. baumanii ATCC9955, Addition None) is >1,272 ^* μg/mL; against A. baumanii ATCC9955 (setting [9]), 127.2 µg/mL (≈ 131 µM); against A. baumanii ATCC9955 (setting [10]), 80.6 µg/mL (≈ 82.8 µM); with E. coli C291-b1 (E. coli C291-b1, Addition None) it was >1,272 ^* μg/mL; in the test with E. coli C291-b1 (setting [12]), >254 ^* μg/mL; in the test on E. coli C291-b1 (E. coli C291-b1, PMBN 25 μg/mL), 3.2 µg/mL (≈ 3.29 µM). The MIC was >1,272 ^* μg/mL in test [1] (P. aeruginosa T15464 (MDR), Addition None); 3.2 µg/mL (≈ 3.29 µM) in test [1] (setting [13]); 0.4 µg/mL (≈ 0.411 µM) in [1] (setting [14]); >1,272 ^* μg/mL in the test on Klebisiella spp. (setting [15]); >254 ^* μg/mL with Klebisiella spp. (setting [16]); >254 ^* μg/mL in the test on Klebisiella spp. (setting [17]). Besides, the results for the IC50 on PaSecA, on SpuB ATPase and on H+-ATPase were 1 µM, more than 200 µM and 60 µM, respectively.

Consider `CN[C@H](CC(C)C)C(=O)N[C@H]1C(=O)N[C@@H](CC(N)=O)C(=O)N[C@H]2C(=O)N[C@H]3C(=O)N[C@H](C(=O)N[C@H](C(=O)O)c4cc(O)cc(O)c4-c4cc3ccc4O)[C@H](O)c3ccc(c(Cl)c3)Oc3cc2cc(c3O[C@@H]2O[C@H](CO)[C@@H](O)[C@H](O)[C@H]2O[C@H]2C[C@](C)(N)[C@H](O)[C@H](C)O2)Oc2ccc(cc2Cl)[C@H]1O` [Vancomycin], for which the MIC in test [2] (Shigella flexneri, ATCC12022, Shigella flexneri ATCC12022, Addition None) was more than 250 µg/mL; in test [2] (Shigella flexneri, ATCC12022, Shigella flexneri ATCC12022, NAB7061 4 μg/mL) it was 250 µg/mL (≈ 173 µM); in test [2] (Shigella flexneri, ATCC12022, Shigella flexneri ATCC12022, PMBN 25 μg/mL), 62.5 µg/mL (≈ 43.1 µM); against S. typhimurium SL1344 (setting [4]) it was more than 250 µg/mL; with S. typhimurium SL1344 (setting [6]), more than 250 µg/mL; in the test on K. pneumoniae BARB 105 (Klebsiella pneumoniae, BARB105, K. pneumoniae BARB 105, Addition None) it was more than 1000 µg/mL. Besides, the MIC was determined as 1000 µg/mL (≈ 690 µM) in the test with K. pneumoniae BARB 105 (Klebsiella pneumoniae, BARB105, K. pneumoniae BARB 105, NAB7061 4 μg/mL); 500 µg/mL (≈ 345 µM) against K. pneumoniae BARB 105 (Klebsiella pneumoniae, BARB105, K. pneumoniae BARB 105, PMBN 25 μg/mL); 250 µg/mL (≈ 173 µM) in the test on E. coli MC4100 (Escherichia coli, MC4100, E. coli MC4100, Addition None); 31.3 µg/mL (≈ 21.6 µM) against E. coli MC4100 (Escherichia coli, MC4100, E. coli MC4100, PMBN 25 μg/mL); 250 µg/mL (≈ 173 µM) against A. baumanii ATCC9955 (setting [9]); 250 µg/mL (≈ 173 µM) in the test with A. baumanii ATCC9955 (setting [10]). In addition, the MIC is 250 µg/mL (≈ 173 µM) in the test with A. baumanii ATCC9955 (setting [11]); more than 250 µg/mL in the test on E. coli C291-b1 (Escherichia coli, C291B1, E. coli C291-b1, Addition None); 125 µg/mL (≈ 86.3 µM) against E. coli C291-b1 (Escherichia coli, C291B1, E. coli C291-b1, NAB7061 4 μg/mL); 31 µg/mL (≈ 21.4 µM) with E. coli C291-b1 (Escherichia coli, C291B1, E. coli C291-b1, PMBN 25 μg/mL); more than 1000 µg/mL in [1] (Pseudomonas aeruginosa, P. aeruginosa T15464 (MDR), Addition None); more than 1000 µg/mL in test [1] (Pseudomonas aeruginosa, P. aeruginosa T15464 (MDR), NAB7061 4 μg/mL). In addition, the MIC is 31 µg/mL (≈ 21.4 µM) in test [1] (Pseudomonas aeruginosa, P. aeruginosa T15464 (MDR), PMBN 3 μg/mL); more than 1000 µg/mL in test [1] (Pseudomonas aeruginosa, read-out: MIC100, clinical MDR P. aeruginosa strain T15464); 1000 µg/mL (≈ 690 µM) with Klebisiella spp. (setting [15]); 250 µg/mL (≈ 173 µM) with Klebisiella spp. (setting [16]); 250 µg/mL (≈ 173 µM) against Klebisiella spp. (setting [17]).
